# ABCB1 block – human ABCB1 inhibition, ABCG2 as counter-screen; CCRF-Adr cells, JC-1 efflux, flow cytometry; P08183; inhibition, % at 6.6 µM; actives 0.067% (n = 190,000); in the data active means inhibition above about 40%;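 further: 0% = vehicle and 100% = reference inhibitor; higher value means more JC-1 retained so stronger ABCB1 efflux block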
# MEKK2mut PB1 HTS – signal of MEK5 binding to mutant human MEKK2 PB1 domain; actives 0.35% (n = 290,000); AID 1530; bead flow cytometry, Alexa488-MEK5 binding to MEKK2 mutant; percent response, % at 10 µM; in the data active means percent response above about 24%, passing the limit was not always enough
# MEKK3 PB1 HTS – MEKK3-MEK5 PB1 interaction, increase or decrease | Q99759 | bead-based flow cytometry, Alexa488-MEK5 binding to MEKK3; actives lie on both sides; 0 = blocked by unlabeled MEK5, 100 = vehicle | binding response (% of control), % at 10 µM | actives 1.4% (n = 290,000) | AID 1529;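 active means binding response more than 3 SD above or below the average of its plate-row segment, actives on both sides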;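 further: Alexa488 bead fluorescence after subtracting the streptavidin-only scavenger bead signal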
# MEKK2wt PB1 HTS – raises or lowers MEK5 binding to wildtype human MEKK2 PB1 domain. Q9Y2U5. bead flow cytometry, Alexa488-MEK5 binding to MEKK2 WT; actives lie on both sides. binding response (% of control), % at 10 µM. actives 1.1% (n = 290,000). AID 1531; in the data active means binding response below about 67% or above about 130%
# ABCG2 inh – inhibitors of human ABCG2 transporter, ABCB1 counter-screen. Q9UNQ0. IgMXP3 cells, JC-1 efflux, flow cytometry. inhibition, % at 6.6 µM. actives 0.1% (n = 190,000);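 active means inhibition above 80%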;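 further: 0% = DMSO and 100% = nicardipine control wells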
# Target sequence (Q9UNQ0 whole entry, looked up): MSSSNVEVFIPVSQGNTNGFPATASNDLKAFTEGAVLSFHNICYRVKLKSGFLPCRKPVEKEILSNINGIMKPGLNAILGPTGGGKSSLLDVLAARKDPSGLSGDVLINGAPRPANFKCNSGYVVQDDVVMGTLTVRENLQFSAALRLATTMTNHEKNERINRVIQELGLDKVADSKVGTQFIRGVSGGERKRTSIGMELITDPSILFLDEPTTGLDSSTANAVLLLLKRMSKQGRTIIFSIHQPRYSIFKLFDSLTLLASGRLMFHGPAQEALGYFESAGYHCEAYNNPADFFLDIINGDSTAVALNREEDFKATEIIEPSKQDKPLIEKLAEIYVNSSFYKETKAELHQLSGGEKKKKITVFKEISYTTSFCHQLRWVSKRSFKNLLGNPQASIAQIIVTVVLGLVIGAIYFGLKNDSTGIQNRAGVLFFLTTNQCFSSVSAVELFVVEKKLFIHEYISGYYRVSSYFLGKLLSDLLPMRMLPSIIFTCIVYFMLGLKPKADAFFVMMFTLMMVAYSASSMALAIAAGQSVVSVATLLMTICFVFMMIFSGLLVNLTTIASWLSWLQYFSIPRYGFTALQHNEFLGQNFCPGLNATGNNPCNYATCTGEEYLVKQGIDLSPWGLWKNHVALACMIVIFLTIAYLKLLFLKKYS
#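 Test system: IgMXP3 (ABCG2) plus far-red-tagged CCRF-Adr (ABCB1) cells / Amount: 3 million cells/mL in well / Reagent: JC-1 transporter substrate / Timing: 10 min compound exposure, 25 °C / Signal: flow cytometry, 530 nm JC-1 signal / Read-out: percent efflux inhibition, scaled nicardipine 100% to DMSO 0% / Benchmarks: nicardipine as high control, DMSO as low control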
# Efflux pump inh – inhibitors of Candida antifungal efflux pumps expressed in yeast; S. cerevisiae Candida pump triplex, Nile Red efflux; inhibition, % at 10 µM; actives 0.44% (n = 330,000); AID 485275;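 active means plate passing quality check with inhibition over a set limit, or well fluorescence over plate mean plus 4 SD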;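 further: Nile Red retained in pooled yeast measured as flow cytometry median fluorescence; 0% = buffer negative control and 100% = Enniatin B positive control; higher means more Nile Red kept so more efflux inhibition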
# MEKK2wt confirm – raises or lowers MEK5 binding to wildtype human MEKK2, retest | actives 2.4% (n = 5,900) | shares compounds with MEKK3 PB1 HTS | bead flow cytometry, Alexa488-MEK5 binding to MEKK2 WT; actives lie on both sides | binding response (% of control), % at 10 µM; in the data active means binding response below about 16% or above about 210%; inactive means in between
# MEKK2mut confirm – signal of MEK5 binding to mutant human MEKK2, retest; bead flow cytometry, Alexa488-MEK5 binding to MEKK2 mutant; actives 2% (n = 5,900); percent response, % at 10 µM; shares compounds with MEKK3 PB1 HTS; AID 1893; in the data active means percent response mostly above about 71%, no sharp cut-off; inactive means mostly below about 38%;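 further: higher means compound restores mutant binding toward wildtype level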
# MEKK3 confirm – confirmation of inhibitors of MEK5 binding to human MEKK3. shares compounds with MEKK3 PB1 HTS. bead flow cytometry, Alexa488-MEK5 binding to MEKK3; active compounds read low. binding response (% of control), % at 10 µM. actives 1.8% (n = 5,900);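 active means binding response below 72% of control, or above a set upper limit, though filed actives all read lower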;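 further: 100% = DMSO only wells and 0% = binding blocked by excess unlabeled MEK5; lower values mean stronger disruption of MEK5 binding to MEKK3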
# Starred values were filed as active, the others as inactive; · = no result shown; [ ] = dose if it differs, or a comment. Rows were chosen to be rich in hits. Some 2.5% of all compounds tested hit in one or more screens of this group.
SMILES,ABCB1 block,MEKK2mut PB1 HTS,MEKK3 PB1 HTS,MEKK2wt PB1 HTS,ABCG2 inh,Efflux pump inh,MEKK2wt confirm,MEKK2mut confirm,MEKK3 confirm
Cc1ccc(S(=O)(=O)N2CCN(S(=O)(=O)N3CCCCC3)CC2)c(C)c1,2.3,-20.0,1.0*[inhibitor],-3.0*[inhibitor],4.1,0.0,98.0,0.0,100.0
COc1ccc(C(=O)NCc2ccc(-c3nc4ccccc4s3)cc2)cc1,0.1,3.0,105.0,100.0,1.4,0.0,·,·,·
COc1cc(CN2CCNC(=O)C2CC(=O)N(C)CCC2CCOCC2)cc(OC)c1 (stereo not drawn),·,-6.0,101.0,103.0,·,0.4,·,·,·
CCOC(=O)c1c(NC(=O)c2ccc(N3C(=O)[C@@H]4[C@H](C3=O)[C@H]3C=C[C@@H]4C3)cc2)sc2c1CCCC2,3.6,0.0,145.0*,108.0,20.9,0.3,97.0,-4.0,100.0
N#CCCn1cc(C(=O)Nc2ccc([N+](=O)[O-])cc2)c(-c2cccs2)n1,0.8,0.0,99.0,100.0,21.5,0.0,·,·,·
O=C(Cc1ccc(S(=O)(=O)N2CCOCC2)s1)OCc1ccc(Cl)cc1,·,·,·,·,·,-0.2,·,·,·
Cc1ccc(-c2nc3ccccc3s2)cc1NC(=O)c1ccc2c(c1)OCO2,0.1,-21.0,1.0*[inhibitor],-2.0*[inhibitor],0.5,0.0,102.0,0.0,106.0
NS(=O)(=O)c1cnccc1NCCc1ccccc1,·,·,·,·,·,0.0,·,·,·
COc1ccc(NC(=O)CC2C(=O)N(Cc3ccccc3)C(=S)N2CCN2CCOCC2)cc1 (stereo not drawn),0.7,0.0,94.0,98.0,1.6,0.0,·,·,·
COc1cccc(C2C(C(=O)c3cc4cccc(OC)c4o3)=C(O)C(=O)N2c2cc(C)on2)c1OC (stereo not drawn),-0.3,1.0,99.0,94.0,-1.2,0.1,·,·,·
COc1ccc(/C=C/C(=O)NCCCN2CCCCCC2)cc1,·,28.0*,105.0,155.0*,·,0.0,155.0,27.0,107.0
COCCNC(=O)c1c(NC(=O)c2nc(SC)ncc2Cl)sc2c1CCCC2,2.2,-10.0,82.0*[inhibitor],82.0,37.7,0.3,106.0,4.0,104.0
CC(C)[C@H](NC(=O)[C@@H]1Cc2ccccc2CN1C(=O)OC(C)(C)C)C(=O)NCc1ccco1,·,-2.0,96.0,93.0,·,-0.1,·,·,·
C(=N\Nc1nc2ccccc2[nH]1)/c1ccncc1,0.6,-1.0,109.0,98.0,3.0,0.4,·,·,·
O=C(O)CCCNc1c(C(=O)Nc2ccc(Cl)cc2)cc([N+](=O)[O-])cc1[N+](=O)[O-],0.0,11.0,135.0*,118.0,1.0,0.1,105.0,8.0,107.0
CCN(CC)S(=O)(=O)c1ccc2oc(C(=O)O)c(C)c2c1,-0.3,3.0,103.0,104.0,7.8,-0.2,·,·,·
N=C1SCC(=O)N1c1ncc(Cc2ccc(F)cc2)s1,0.0,-4.0,105.0,100.0,1.3,-0.1,·,·,·
CCN(CC)S(=O)(=O)c1ccc(NC(=O)Nc2cccc(C(F)(F)F)c2)cc1,-0.3,26.0,108.0,144.0*,-0.5,0.0,168.0,30.0,102.0
CCCn1c(C)cc(-c2csc(N)n2)c1C,0.1,-2.0,88.0,93.0,1.1,0.1,·,·,·
c1ccc(-c2csc3ncnc(NCC4COc5ccccc5O4)c23)cc1 (stereo not drawn),1.5,2.0,104.0,103.0,11.1,0.2,·,·,·
CC1CCCC(NC(=O)COC(=O)/C=C/c2ccc(S(=O)(=O)N3CCOCC3)cc2)C1C (stereo not drawn),·,10.0,104.0,108.0,·,-0.1,·,·,·
C[C@H](NC(=O)c1nc[nH]c1C(=O)N1CCNCC1)C(=O)OCc1ccccc1,·,·,·,·,·,-0.1,·,·,·
Cc1cccc(NC(=O)c2ccc(NCCc3ccccc3)c([N+](=O)[O-])c2)c1,0.3,0.0,135.0*,107.0,20.6,0.1,96.0,-4.0,99.0
CCc1ccc(C2=CSC3=NCCN23)cc1,·,3.0,103.0,104.0,·,0.2,·,·,·
CC(C)(C)OC(=O)N1CCC(c2cc(=O)n3[nH]cc(C(=O)NC4CCCC4)c3n2)CC1,-0.5,6.0,100.0,96.0,-1.6,0.3,·,·,·
SMILES,ABCB1 block,MEKK2mut PB1 HTS,MEKK3 PB1 HTS,MEKK2wt PB1 HTS,ABCG2 inh,Efflux pump inh,MEKK2wt confirm,MEKK2mut confirm,MEKK3 confirm
c1ccc(-c2noc(CN3CCN(c4cnccn4)CC3)n2)cc1,-0.2,2.0,103.0,97.0,-0.5,0.0,·,·,·
COc1ccc(C2NCCc3c2[nH]c2ccccc32)cc1COc1ccc(F)cc1 (stereo not drawn),0.1,2.0,62.0*[inhibitor],140.0*,-1.7,0.0,205.0,69.0,114.0
Cc1ccc2c(CC(=O)NC3CCCc4ccccc43)coc2c1 (stereo not drawn),0.7,0.0,147.0*,109.0,4.6,0.2,107.0,8.0,102.0
COc1ccc(C[C@H]2CN3C(=NC[C@H]3Cc3ccccc3)N2CCNC(=O)c2ccc(C)c(Br)c2)cc1,·,27.0*,105.0,154.0*,·,0.2,176.0,26.0,105.0
CN(C)c1ccc(/C=C(\C#N)C(=O)Nc2nc3c(s2)CCN(Cc2ccccc2)C3)cc1,9.2,-22.0,97.0,71.0*[inhibitor],20.9,0.2,98.0,7.0,106.0
Cc1ccc(C)c2[nH]c(=O)c(CN(CC3CCCO3)C(=S)NCc3ccco3)cc12 (stereo not drawn),·,29.0,129.0*,116.0,·,0.1,101.0,5.0,104.0
C=CCNc1nc(C(=O)OCC(=O)Nc2c(Cl)cccc2C(F)(F)F)cs1,·,·,·,·,·,-0.1,·,·,·
CCOc1ccc(CN2CCN(Cc3cnn(CC)c3C)CC2CCO)cc1 (stereo not drawn),0.1,-13.0,48.0*[inhibitor],53.0,0.3,0.0,98.0,-3.0,99.0
O=C(COc1ccccc1)NCc1nnc2c3ccccc3c(-c3ccccc3)nn12,2.0,0.0,149.0*,108.0,-0.5,0.2,107.0,6.0,105.0
COc1ccc(C(C)=O)cc1CSc1nc2ccccc2c(=O)n1-c1cccc(C)c1,9.1,-1.0,156.0*,102.0,13.8,0.0,98.0,0.0,105.0
CC1(C)CC(=O)C2=C(C1)OC(N)=C([N+](=O)[O-])C2c1ccc(F)cc1 (stereo not drawn),·,27.0,137.0*,137.0,·,0.0,106.0,3.0,102.0
COc1ccc(N(CC(=O)NCc2cccnc2)S(=O)(=O)c2ccccc2)c(OC)c1,·,·,·,·,·,-0.1,·,·,·
C=CCNC(=O)c1ccc(Cn2cc(C(F)(F)F)ccc2=O)cc1,0.8,2.0,105.0,105.0,2.7,-0.1,·,·,·

# Screens from PubChem BioAssay.
